The record followed here is ChEMBL document CHEMBL1165966, “ppGpp analogues inhibit synthetase activity of Rel proteins from Gram-negative and Gram-positive bacteria” (Bioorg Med Chem, 2010).

Assay [1] deals with T1, GTP pyrophosphokinase (Escherichia coli K-12) (UniProt P0AG20).
T1 sequence (whole entry): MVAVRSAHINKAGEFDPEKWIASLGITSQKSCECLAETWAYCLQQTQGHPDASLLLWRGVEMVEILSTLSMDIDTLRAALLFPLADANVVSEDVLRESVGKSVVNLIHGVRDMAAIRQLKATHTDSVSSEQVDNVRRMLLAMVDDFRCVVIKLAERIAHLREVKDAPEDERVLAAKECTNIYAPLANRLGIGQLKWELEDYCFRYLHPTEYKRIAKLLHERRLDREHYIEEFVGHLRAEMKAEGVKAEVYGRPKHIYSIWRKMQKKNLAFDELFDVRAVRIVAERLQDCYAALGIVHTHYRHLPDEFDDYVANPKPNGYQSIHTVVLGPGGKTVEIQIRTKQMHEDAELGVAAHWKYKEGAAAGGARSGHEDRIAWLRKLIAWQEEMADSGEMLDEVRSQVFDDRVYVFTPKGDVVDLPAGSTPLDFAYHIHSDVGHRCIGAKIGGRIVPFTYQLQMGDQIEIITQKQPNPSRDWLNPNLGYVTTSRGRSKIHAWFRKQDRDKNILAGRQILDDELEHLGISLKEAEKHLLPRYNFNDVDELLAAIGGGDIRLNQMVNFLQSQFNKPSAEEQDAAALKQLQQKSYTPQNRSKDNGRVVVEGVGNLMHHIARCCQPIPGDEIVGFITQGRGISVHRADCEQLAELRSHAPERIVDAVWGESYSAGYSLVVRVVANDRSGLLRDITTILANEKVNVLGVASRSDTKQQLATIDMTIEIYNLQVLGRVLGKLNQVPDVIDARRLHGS
Kind of assay: Inhibition of synthetic activity of Escherichia coli RelA assessed as inhibition of (p)ppGpp accumulation at 5 to 10 mM after 60 mins.

In assay [2] the target is T2, Bifunctional (p)ppGpp synthase/hydrolase RelA (Streptococcus dysgalactiae subsp. equisimilis) (UniProt Q54089).
T2 sequence (whole entry): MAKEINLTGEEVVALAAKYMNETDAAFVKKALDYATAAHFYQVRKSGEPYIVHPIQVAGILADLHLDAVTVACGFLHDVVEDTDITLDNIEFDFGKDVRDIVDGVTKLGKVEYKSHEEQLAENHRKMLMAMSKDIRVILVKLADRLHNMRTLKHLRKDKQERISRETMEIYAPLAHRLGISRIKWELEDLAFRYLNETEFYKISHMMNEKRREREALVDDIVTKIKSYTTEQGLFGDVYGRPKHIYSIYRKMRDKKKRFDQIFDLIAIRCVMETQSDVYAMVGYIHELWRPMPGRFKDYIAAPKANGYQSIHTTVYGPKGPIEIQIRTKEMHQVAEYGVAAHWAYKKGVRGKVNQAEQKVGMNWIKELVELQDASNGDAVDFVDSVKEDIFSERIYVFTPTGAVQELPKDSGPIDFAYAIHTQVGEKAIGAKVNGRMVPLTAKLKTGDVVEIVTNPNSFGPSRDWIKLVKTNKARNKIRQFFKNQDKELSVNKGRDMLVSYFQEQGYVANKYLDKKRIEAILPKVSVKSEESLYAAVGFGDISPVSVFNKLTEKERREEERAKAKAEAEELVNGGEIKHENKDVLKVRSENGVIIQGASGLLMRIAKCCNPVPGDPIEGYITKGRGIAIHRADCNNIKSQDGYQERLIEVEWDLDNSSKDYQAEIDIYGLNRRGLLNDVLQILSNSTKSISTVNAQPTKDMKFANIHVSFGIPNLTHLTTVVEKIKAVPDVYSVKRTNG
Kind of assay: Inhibition of synthetic activity of Streptococcus equisimilis RelA assessed as inhibition of (p)ppGpp accumulation at 5 to 10 mM after 5 mins.

In assay [3] the target is T1, GTP pyrophosphokinase (Escherichia coli K-12). Put plainly: Inhibition of Escherichia coli RelA catalytic site at 5 mM in presence of increasing concentration of ATP. Put shortly:
(§1)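 The buffer was Tris–HCl pH 7.4 with DTT, MgCl2, KCl and (NH4)2SO4. Analogue was held at 5 mM while GTP or ATP was raised. Reactions ran 60 min at room temperature, were stopped with formic acid, and (p)ppGpp accumulation was the read-out.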

Assay [4] has the same target. Kind of assay: Inhibition of Escherichia coli RelA dissociation from ribosome assessed as increase in bound protein at 1 to 10 mM after 4 hrs by chemiluminescence assay relative to control. Summed up: (§2)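 Ribosomes were isolated through a 40% sucrose cushion from E. coli grown in LB at 37 °C. RelA plus ribosomes and analogue at 1–10 mM were centrifuged 4 h at 32,000 rpm, 4 °C, and split into soluble and ribosomal fractions. Ribosomal fractions were run on 12% SDS-PAGE, blotted to PVDF and probed with anti-His antibody (1:10,000).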

Assay [5] deals with T2, Bifunctional (p)ppGpp synthase/hydrolase RelA (Streptococcus dysgalactiae subsp. equisimilis). Kind of assay: Inhibition of synthetic activity of Streptococcus equisimilis RelA assessed as inhibition of (p)ppGpp accumulation at 0.5 mM after 5 mins.
Assay [6] addresses T1, GTP pyrophosphokinase (Escherichia coli K-12). Put plainly: Inhibition of Escherichia coli RelA catalytic site at 5 mM in presence of increasing concentration of GTP. Put shortly:
as §1

Assay [7] deals with T3, GTP pyrophosphokinase (Escherichia coli K-12), P0AG20 [G251E].
T3 sequence (whole entry): T1 sequence (whole entry) with G251E
Kind of assay: Inhibition of Escherichia coli RelA G251E mutant dissociation from ribosome at 1 to 10 mM after 4 hrs by chemiluminescence assay. Summed up: as §2

The subject of a further assay is Escherichia coli. Put plainly: Inhibition of synthetic activity of Escherichia coli RelA C638F mutant at 1 to 10 mM. Summed up: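 Analogue was added at 1, 5 or 10 mM in duplicate lanes. The buffer was Tris–HCl pH 7.4 containing DTT, MgCl2, KCl and (NH4)2SO4. Reactions ran at room temperature and were stopped with formic acid.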
Assay [8] deals with T1, GTP pyrophosphokinase (Escherichia coli K-12). Put plainly: Inhibition of synthetic activity of Escherichia coli RelA assessed as inhibition of (p)ppGpp accumulation at > 1 mM after 60 mins.
Assay [9] has the same target. Put plainly: Inhibition of Escherichia coli RelA dissociation from L11 mutated ribosome assessed as increase in bound protein at 1 to 10 mM after 4 hrs by chemiluminescence assay relative to control. Put shortly: as §2
For assay [10], the target named is T2, Bifunctional (p)ppGpp synthase/hydrolase RelA (Streptococcus dysgalactiae subsp. equisimilis). Put plainly: Inhibition of Streptococcus equisimilis RelA catalytic site at 5 mM in presence of increasing concentration of GTP.
For assay [11] the target is unchanged. Kind of assay: Inhibition of Streptococcus equisimilis RelA catalytic site at 5 mM in presence of increasing concentration of ATP.
Assay [12] addresses T1, GTP pyrophosphokinase (Escherichia coli K-12). Put plainly: Inhibition of synthetic activity of Escherichia coli RelA assessed as inhibition of (p)ppGpp accumulation at 0.1 to 0.5 mM after 60 mins.

Molecules are shown by their SMILES. Substitutions are numbered along the chain they refer to. Active and inactive are the calls of the source. The rule behind the calls is not given here.

As to `Nc1nc2c(ncn2[C@@H]2O[C@H](COP(=O)(O)CP(=O)(O)O)[C@@H](O)[C@H]2O)c(=O)[nH]1`, the inhibition result in [1] and in assay [2] was “Active” each time.

Consider `Nc1nc2c(ncn2[C@H]2C[C@H](OP(=O)(O)CP(=O)(O)O)[C@@H](COP(=O)(O)CP(=O)(O)O)O2)c(=O)[nH]1`, for which the inhibition result (in assay [3]; with Escherichia coli; in assay [1]; in [2]; in assay [11]) was “Active” each time. Also, in assay [4], the fold change (FC) was found to be 3. The inhibition in assay [5] and in assay [8] was more than 50% throughout. The inhibition entry in assay [6], in [7], in [9], in assay [10] and in [12] was “inactive” in each case.

As for `Nc1nc2c(ncn2[C@H]2C[C@H](OP(=O)(O)CP(=O)(O)O)[C@@H](CO)O2)c(=O)[nH]1`, the inhibition entry in [1] and in assay [2] was “Active” each time.

On to `CC(C)C(=O)Nc1nc2c(ncn2[C@@H]2O[C@H](COP(=O)(O)CP(=O)(O)O)[C@@H](OP(=O)(O)CP(=O)(O)O)[C@H]2O)c(=O)[nH]1`, for which the inhibition result in assay [1] and in assay [2] was “Active” throughout.

In the case of `CC(C)C(=O)Nc1nc2c(ncn2[C@@H]2O[C@H](COP(=O)(O)CP(=O)(O)O)[C@@H](OP(=O)(O)CP(=O)(O)O)[C@H]2O[Si](C)(C)C(C)(C)C)c(=O)[nH]1`, the inhibition entry in assay [1] and in assay [2] was “Active” throughout.

In the case of `CC1(C)O[C@@H]2[C@H](O1)[C@@H](COP(=O)(O)CP(=O)(O)O)O[C@H]2n1cnc2c(=O)[nH]c(N)nc21`, the inhibition entry in assay [1] and in assay [2] was “Active” in each case.

For `Nc1nc2c(ncn2[C@@H]2O[C@H](COP(=O)(O)CP(=O)(O)O)[C@@H](OP(=O)(O)CP(=O)(O)O)[C@H]2O)c(=O)[nH]1`, the inhibition result in [1] and in [2] was “Active” in each case.
